KCNK9 block – inhibitors of human KCNK9 two-pore domain potassium channel; HEK293 KCNK9, FluxOR thallium flux fluorescence; hits give low values; 310,000 compounds, 1.2% hits; B-score at 10 µM; AID 488922; Q9NPC2;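 active = ratio B-score over 3 SD below the library mean, with starting fluorescence within 5 SD of its mean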;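 also: negative B-score means less thallium flux so channel inhibition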
hERG rescue – hERG (human) protection from proarrhythmic block. Q12809. CHO-hERG, FluxOR thallium flux, dofetilide IC70 present. activation (rescue from dofetilide block), less the hit threshold, % at 10 µM. 310,000 compounds, 0.51% hits. AID 1511;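 active = activation above the mean of controls blocked by dofetilide plus 5 SD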;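 also: thallium influx through hERG after potassium depolarization seen as dye fluorescence rise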
KCNQ1 act – human KCNQ1 channel potentiation or activation; AID 2648; CHO-K1 KCNQ1, thallium flux FluxOR fluorescence; hits give high values; 310,000 compounds, 0.35% hits; B-score at 10 µM;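 active = fluorescence ratio B-score, a plate-corrected score, at least three library SD, with initial intensity B-score within 5 SD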
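assay system = KCNQ1-transfected CHO-K1 cells | medium = assay buffer with matched DMSO | probe or stimulus = depolarizing K+/Tl+ stimulus, K2SO4 and Tl2SO4 each 12.5 mM in 5x stock | dosing = single dose | incubation = dye 90 min, compound 20 min, room temperature | detection = kinetic FluxOR fluorescence, 10 s baseline plus 110 s post-stimulus | evaluation = ratio B score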
KCNK3 inh – human KCNK3 channel inhibition, primary screen. 340,000 compounds, 0.84% hits. O14649. CHO-KCNK3 thallium flux, FluxOR fluorescence; hits give low values. B-score at 10 µM;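 active = B-score under library mean minus 4 SD, starting fluorescence ratio at most library mean plus 5 SD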;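 also: more negative B-score means stronger inhibition of thallium flux through KCNK3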
KCNQ1 inh – blocks the human KCNQ1 potassium channel. P51787. CHO-K1 KCNQ1, FluxOR thallium flux fluorescence; hits give high values. B-score at 10 µM. 310,000 compounds, 1.3% hits;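 active = compounds whose thallium flux B-score, printed positive for inhibition, exceeds three library SD while starting fluorescence stays within three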;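 also: channel opened by potassium depolarization with thallium stimulus after 20 min compound exposure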
KCNK9 inh conf – human KCNK9 inhibitor confirmation | HEK293 KCNK9 cells, FluxOR thallium flux fluorescence | inhibition, % at 10 µM | 4,900 compounds, 43% hits | shares compounds with KCNK9 block;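 active = thallium signal inhibited by more than 5 SD of the compound-free buffer control wells, on both duplicate plates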;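 also: 0% = assay buffer control wells without compound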
Kir21 sel – selectivity of KCNK9 modulators against mouse Kir2.1; Kir2.1 cells, FluxOR thallium flux fluorescence; 4,900 compounds, 4% hits; shares compounds with KCNK9 block; inhibition, % at 10 µM;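 active = thallium signal drop more than 5 SD beyond the mean of the no-compound control wells, seen in both duplicate plates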;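 also: signal is fluorescence rise after thallium addition divided by baseline fluorescence; plate controls were assay buffer only for no effect and full block by chlorpromazine control for full effect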
Target sequence (P35561 whole entry, looked up): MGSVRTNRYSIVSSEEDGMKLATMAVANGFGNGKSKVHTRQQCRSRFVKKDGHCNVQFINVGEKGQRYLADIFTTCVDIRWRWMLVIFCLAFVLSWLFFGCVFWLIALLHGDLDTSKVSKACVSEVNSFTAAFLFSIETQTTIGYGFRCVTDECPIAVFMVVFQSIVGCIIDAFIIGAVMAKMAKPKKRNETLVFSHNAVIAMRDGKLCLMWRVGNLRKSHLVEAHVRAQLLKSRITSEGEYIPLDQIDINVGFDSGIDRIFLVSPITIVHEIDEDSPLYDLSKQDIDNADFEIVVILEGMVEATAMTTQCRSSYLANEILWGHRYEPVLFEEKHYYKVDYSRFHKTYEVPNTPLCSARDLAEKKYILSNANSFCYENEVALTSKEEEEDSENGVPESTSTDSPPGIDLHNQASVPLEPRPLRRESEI
HEK293 Tl ctr – non-induced cell nonspecific activity of KCNK9 modulators. inhibition, % at 10 µM. 4,900 compounds, 40% hits. AID 492997. shares compounds with KCNK9 block. non-induced KCNK9-HEK293, FluxOR thallium flux;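 active = thallium signal drop beyond 5 SD of the untreated control mean, on both duplicate plates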;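 also: plate controls were buffer only IC0 wells for no effect and SID17386958 at its maximal inhibitory level for full effect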
Starred values were filed as active, the others as inactive; i = inactive; / = no result shown; ! = a repeat was not active. In the library only some 3.1% were active in any assay of this set; here they are far more common.

SMILES	KCNK9 block	hERG rescue	KCNQ1 act	KCNK3 inh	KCNQ1 inh	KCNK9 inh conf	Kir21 sel	HEK293 Tl ctr
COc1cccc2[nH]c(C(=O)NCc3ccccc3)cc12	i	-4	i	i	i	/	/	/
COc1ccc(C(=O)/C=C(\C)NCc2ccc3c(c2)OCO3)cc1	i	-7	i	i	i	i	i	i
O=C(c1ccc(S(=O)(=O)N2CCCC2)cc1)N(c1ccc(F)cc1)C1C=CS(=O)(=O)C1 (centres undefined)	i	-8	i	i	i	/	/	/
COc1ccc(NC2CCCN(C(=O)c3cccs3)C2)cc1 (centres undefined)	i	-2	i	i	i	i	i	i
CCOc1ccc(CCNC(=O)CCOc2cc(C)ccc2C)cc1OCC	i	-4	i	i	i	i	i	34%*
CCc1ccc(NC(=O)CSc2nc3ccccc3nc2N2CCCC2)cc1	i	-10	i	i	6*	i	i	i
Cc1ccc(NC(=O)NNC(=O)c2cc3ccccc3cc2O)c(C)c1	i	0	i	i	i	/	/	/
O=C(OCc1cc(=O)n2cc(Br)ccc2n1)c1ccc(Cl)c(S(=O)(=O)NCc2ccccc2)c1	-11*	-9	i	i	i	i	i	i
CCOc1ccc(CCNC(=O)CCNC(=O)c2ccccc2Cl)cc1OCC	i	-9	i	i	i	/	/	/
Cc1cc2oc(=O)cc(-c3ccccc3)c2c(C)c1-c1ccc(C#N)cc1	/	/	/	i	/	/	/	/
COc1ccc(N(CC(=O)NC2CCCC2)C(=O)CCC(=O)Nc2cc(C)on2)cc1OC	i	-3	i	i	i	/	/	/
O=C(NNC(=S)NC1CCCCC1)c1sc2ccccc2c1Cl	i	-9	i	i	i	/	/	/
COc1ccc(CN2CCN(c3nc4ccccc4s3)CC2)cc1	i	-10	i	i	i	/	/	/
C#CCn1c(S(=O)(=O)Cc2ccc(C)cc2)nc(-c2ccccc2)c1-c1ccccc1	-12*	-14	i	i	i	59%*	i	36%*
CNC(=O)c1c(I)c(C(=O)NCC(=O)Nc2c(I)c(C(=O)O)c(I)c(C(=O)NCCO)c2I)c(I)c(N(C)C(C)=O)c1I	/	/	/	i	/	/	/	/
CC(=O)OCCCNc1cc(Sc2nc3ccccc3s2)c2nonc2c1[N+](=O)[O-]	i	-11	i	i	i	/	/	/
CC1CCN(CCNC(=O)C2CCCN(S(=O)(=O)c3cccc4nsnc34)C2)CC1 (centres undefined)	i	-5	i	i	i	/	/	/
COC(=O)CN1C(c2cccc(Cl)c2)=Nc2ccc(Cl)cc2C1c1ccccc1 (centres undefined)	-16*	-6	i	i	i	58%*	i	47%*
O=C(Nc1ccc(F)cc1)N(Cc1cccs1)Cc1cc2cc3c(cc2[nH]c1=O)OCO3	-11*	-7	i	i	i	i	i	42%*
Cc1ccc(/C=C/C(O)=C2/C(=O)N(C)C3(C)CC2c2ccccc2O3)cc1 (centres undefined)	-8.3*	-10	i	i	i	52%*	i	42%*
CC(C)(C)NCC(=Cc1ccccc1)C(=O)c1ccccc1	/	/	/	i	/	/	/	/
C[N+](C)(C)CC/C=C1/c2ccccc2CSc2ccccc21	i	-5	i	i	i	/	/	/
Nc1nc(SCc2ccccn2)c2ncn(C3OC(CO)C(O)C3O)c2n1 (centres undefined)	/	/	/	i	/	/	/	/
CCOc1ccc(C(=O)Nc2cc(NC(=O)c3ccc(OCC)c(Cl)c3)cc(C(=O)O)c2)cc1Cl	i	-10	i	i	i	i	i	i
O=C(N/N=C/c1cc(Br)ccc1OC(=O)c1ccc(Br)cc1)c1ccncc1	-12*	-12	i	i	i	45%*	i	34%*
SMILES	KCNK9 block	hERG rescue	KCNQ1 act	KCNK3 inh	KCNQ1 inh	KCNK9 inh conf	Kir21 sel	HEK293 Tl ctr
COc1ccc(NC(=O)COc2cc(O)c3c(c2)OC(C)(C)CC3=O)cc1	i	-8	i	i	i	/	/	/
O=C(Nc1ccc(O)c2c(=O)cc(-c3ccccc3Cl)oc12)c1ccccc1Cl	i	-3	i	i	i	/	/	/
C=CCNc1nc(Cl)nc(Nc2ccc([N+](=O)[O-])cc2)n1	i	-2	i	i	i	/	/	/
O=c1c(C/C=C/c2ccccc2)c(O)ccn1Cc1ccc(Cl)cc1Cl	i	-16	i	i	9*	i	i	i
COc1ccc(NC(=O)Nc2sc(=S)n(C)c2C)cc1	i	-2	i	i	i	/	/	/
CCOc1ccccc1C(=O)N[C@H](C(=O)OCc1cc([N+](=O)[O-])cc2c1OCOC2)C(C)C	-10*	-13	i	i	i	48%*	i	25%*
O=C(O)c1ccccc1NS(=O)(=O)c1cccc(-n2sc3ccccc3c2=O)c1	i	-21	13*	i	i	i	i	i
O=C(CCc1ccccc1)n1nc(-c2ccccc2)nc1NCc1ccco1	-8.4*	-9	i	i	i	i	i	33%*
N#CC(c1ccccc1)C1CCN(Cc2ccccc2)CC1 (centres undefined)	i	-8	i	i	i	i	i	i
CCOC(=O)C1=C(O)/C(=C/c2cc(OC)c(O)c(OC)c2)SC1=Nc1ccc(OC)cc1	-9.9*	-1	i	i	i	i	i	i
CC(=O)Nc1ccc(NC(=O)c2cc(-c3cc(C)cc(C)c3O)n[nH]2)cc1	i	-5	i	i	i	/	/	/
FC(F)Oc1ccc(NC(=S)NCc2ccccc2)cc1	i	-8	i	i	i	/	/	/
Cc1ccc(C)c(N2CCN(CC3CC=CCC3)CC2)c1 (centres undefined)	i	4	i	i	i	i	i	i
CCCCC(=O)Nc1cccc(-c2nc3ncccc3o2)c1	-11*	-23	i	i	i	34%*	i	i
O=C(C1=C[C@H](c2ccc(C(F)(F)F)cc2)C[C@H](OCCCCO)O1)N1CCN(Cc2ccccc2)CC1	i	-11	i	i	i	i	i	i
O=C(COC(=O)c1c2c(nc3ccccc13)CCCCC2)c1ccc(Cl)s1	-13*	-5	i	i	i	46%*	i	i

High-throughput results: PubChem BioAssay, Johns Hopkins Ion Channel Center
